Experimental data as given in ChEMBL document CHEMBL1148460, “Interaction of cycloSal-pronucleotides with cholinesterases from different origins. A structure-activity relationship” (J Med Chem, 2004).

Assays:
Cholinesterase [1] = molecular target: Cholinesterase (Mus musculus, UniProt Q03311); test: Inhibitory activity towards mouse butyrylcholinesterase
Procedure, shortened: (§1)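 Modified Rappaport assay following acetylcholine chloride hydrolysis to acetic acid, with m-nitrophenol indicator in phosphate buffer at pH 7.8 and NaCl. The compound is added in DMSO, and the reaction is started with serum (human, mouse or calf). A420 is read at 25 °C at 0 and 5 min. Final inhibitor is 0.1, 0.5, 1, 5, 10, 30 and 50 µM. IC50 is interpolated from ΔE plots in the pseudolinear region.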

Acetylcholinesterase [2] = molecular target: T1, Acetylcholinesterase (Bos taurus, UniProt P23795); test: Inhibitory activity towards calf serum acetylcholinesterase; procedure, shortened: as §1
T1 sequence (P23795 whole entry): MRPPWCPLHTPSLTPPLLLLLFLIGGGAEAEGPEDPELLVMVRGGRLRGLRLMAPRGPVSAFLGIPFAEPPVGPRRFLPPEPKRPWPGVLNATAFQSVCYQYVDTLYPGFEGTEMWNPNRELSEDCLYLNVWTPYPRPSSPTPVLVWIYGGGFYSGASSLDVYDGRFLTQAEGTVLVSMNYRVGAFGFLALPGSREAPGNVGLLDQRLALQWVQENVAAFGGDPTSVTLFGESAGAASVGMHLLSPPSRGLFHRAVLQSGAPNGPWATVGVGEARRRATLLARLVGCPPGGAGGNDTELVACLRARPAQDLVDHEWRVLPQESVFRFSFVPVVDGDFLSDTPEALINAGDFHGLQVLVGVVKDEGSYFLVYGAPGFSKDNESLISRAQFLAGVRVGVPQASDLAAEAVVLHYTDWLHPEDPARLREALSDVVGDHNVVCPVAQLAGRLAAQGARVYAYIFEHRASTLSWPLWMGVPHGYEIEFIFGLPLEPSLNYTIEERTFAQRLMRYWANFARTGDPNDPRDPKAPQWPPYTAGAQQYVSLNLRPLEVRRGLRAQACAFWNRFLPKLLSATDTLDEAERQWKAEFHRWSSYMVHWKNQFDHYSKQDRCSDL

Cholinesterase [3] = molecular target: Cholinesterase (Homo sapiens, UniProt P06276); test: Inhibitory activity towards human butyrylcholinesterase; procedure, shortened: as §1
Acetylcholinesterase [4] = molecular target: Acetylcholinesterase (Electrophorus electricus, UniProt O42275); test: Inhibitory activity towards Electrophorus electricus acetylcholinesterase
Acetylcholinesterase [5] = molecular target: T1, Acetylcholinesterase; test: Inhibitory activity towards beef erythrocytes acetylcholinesterase
L1210 = test: Antitumor activity tested in L1210 cells; assay type: functional, cell-based; settings: Mus musculus
CCRF-CEM = test: Anti-HIV-1 activity tested in human lymphocytic CEM cells; assay type: functional, cell-based

Sequence of Cholinesterase (Mus musculus, UniProt Q03311) (Q03311 whole entry): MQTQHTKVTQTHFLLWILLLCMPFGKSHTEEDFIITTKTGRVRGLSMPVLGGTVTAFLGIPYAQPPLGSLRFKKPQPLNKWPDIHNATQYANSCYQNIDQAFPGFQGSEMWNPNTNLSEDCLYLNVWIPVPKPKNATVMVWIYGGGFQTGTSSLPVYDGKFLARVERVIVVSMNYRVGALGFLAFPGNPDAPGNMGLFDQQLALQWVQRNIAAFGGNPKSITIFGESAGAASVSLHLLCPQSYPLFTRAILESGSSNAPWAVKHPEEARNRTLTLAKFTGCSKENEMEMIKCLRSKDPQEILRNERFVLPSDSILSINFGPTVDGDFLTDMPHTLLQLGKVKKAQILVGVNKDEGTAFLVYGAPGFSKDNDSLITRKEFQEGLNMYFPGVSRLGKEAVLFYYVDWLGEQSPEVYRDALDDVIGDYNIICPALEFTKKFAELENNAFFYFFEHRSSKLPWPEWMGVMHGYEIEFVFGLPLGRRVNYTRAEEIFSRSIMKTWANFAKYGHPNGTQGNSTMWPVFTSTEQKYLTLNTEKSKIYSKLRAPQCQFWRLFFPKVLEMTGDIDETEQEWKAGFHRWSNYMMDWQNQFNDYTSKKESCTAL
Sequence of Cholinesterase (Homo sapiens, UniProt P06276) (P06276 whole entry): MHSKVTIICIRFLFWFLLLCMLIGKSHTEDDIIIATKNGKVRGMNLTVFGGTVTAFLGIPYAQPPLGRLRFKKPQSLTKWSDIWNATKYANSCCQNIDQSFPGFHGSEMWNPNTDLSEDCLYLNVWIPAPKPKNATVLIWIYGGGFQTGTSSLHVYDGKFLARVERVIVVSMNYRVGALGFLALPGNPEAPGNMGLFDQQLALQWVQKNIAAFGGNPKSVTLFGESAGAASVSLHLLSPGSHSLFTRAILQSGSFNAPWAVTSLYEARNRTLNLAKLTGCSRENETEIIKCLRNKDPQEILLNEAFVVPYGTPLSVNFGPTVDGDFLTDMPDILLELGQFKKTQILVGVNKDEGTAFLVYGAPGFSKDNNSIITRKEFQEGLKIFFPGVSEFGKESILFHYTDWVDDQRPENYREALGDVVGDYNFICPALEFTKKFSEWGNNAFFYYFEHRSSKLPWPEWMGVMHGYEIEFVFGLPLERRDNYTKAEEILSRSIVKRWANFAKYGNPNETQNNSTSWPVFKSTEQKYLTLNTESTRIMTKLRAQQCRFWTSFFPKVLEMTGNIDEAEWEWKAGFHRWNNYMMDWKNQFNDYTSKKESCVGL
Sequence of Acetylcholinesterase (Electrophorus electricus, UniProt O42275) (O42275 whole entry): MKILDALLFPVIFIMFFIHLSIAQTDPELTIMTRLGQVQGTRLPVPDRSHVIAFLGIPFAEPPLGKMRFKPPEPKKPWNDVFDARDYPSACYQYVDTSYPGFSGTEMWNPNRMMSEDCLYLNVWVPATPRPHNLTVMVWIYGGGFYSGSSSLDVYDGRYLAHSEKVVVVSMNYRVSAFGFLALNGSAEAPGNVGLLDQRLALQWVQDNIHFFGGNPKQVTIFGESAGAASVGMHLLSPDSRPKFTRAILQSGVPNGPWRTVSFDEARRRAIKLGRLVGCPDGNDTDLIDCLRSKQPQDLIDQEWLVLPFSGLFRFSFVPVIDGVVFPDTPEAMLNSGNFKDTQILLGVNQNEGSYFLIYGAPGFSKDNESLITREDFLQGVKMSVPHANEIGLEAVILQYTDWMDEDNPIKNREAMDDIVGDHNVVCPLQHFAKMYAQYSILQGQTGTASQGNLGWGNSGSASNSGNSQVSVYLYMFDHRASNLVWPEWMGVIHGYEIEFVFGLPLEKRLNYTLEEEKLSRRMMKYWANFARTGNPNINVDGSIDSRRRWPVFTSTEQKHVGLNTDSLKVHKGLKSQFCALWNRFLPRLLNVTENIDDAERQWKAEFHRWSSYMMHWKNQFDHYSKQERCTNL

Compound	IC50 (Cholinesterase [1])	IC50 (Acetylcholinesterase [2])	IC50 (Cholinesterase [3])	IC50 (Acetylcholinesterase [4])	IC50 (Acetylcholinesterase [5])	EC50 (L1210)	EC50 (CCRF-CEM)	IC50 (L1210)
Cc1cccc2c1OP(=O)(OC[C@@H]1C[C@H](F)[C@H](n3cnc4c(N)ncnc43)O1)OC2 (some centres not stated)	> 50 µM	> 50 µM	5 µM	> 50 µM	> 50 µM	–	–	–
Cc1cccc2c1O[P@@](=O)(OC[C@H]1O[C@@H](n3cc(F)c(=O)[nH]c3=O)C[C@@H]1O)OC2	–	–	–	> 50 µM	–	0.04 µM	–	–
Cc1cn([C@H]2C=C[C@@H](CO[P@@]3(=O)OCc4cccc(C(C)(C)C)c4O3)O2)c(=O)[nH]c1=O	–	–	> 50 µM	> 50 µM	–	–	0.13 µM	–
Cc1cccc2c1OP(=O)(OC[C@@H]1C[C@@H](F)[C@H](n3cnc4c(N)ncnc43)O1)OC2 (some centres not stated)	–	–	1.1 µM	> 50 µM	–	–	–	–
O=C1NC(=O)N([C@H]2C[C@H](O)[C@@H](COP3(=O)OCc4cccc(-c5ccccc5)c4O3)O2)C[C@H]1/C=C/Br (some centres not stated)	–	–	> 50 µM	> 50 µM	–	–	–	–
Cc1cccc2c1O[P@@](=O)(OC[C@H](CO)OCn1cnc3c(O)nc(N)nc31)OC2	–	–	23 µM	> 50 µM	–	–	–	–
O=C1NC(=O)N([C@H]2C[C@H](O)[C@@H](CO[P@]3(=O)OCc4cccc(-c5ccccc5)c4O3)O2)CC1/C=C/Br (some centres not stated)	–	–	3.7 µM	> 50 µM	–	–	–	–
COc1ccc2c(c1)CO[P@](=O)(OC[C@@H]1C=C[C@H](n3cc(C)c(=O)[nH]c3=O)O1)O2	–	–	> 50 µM	> 50 µM	–	–	0.043 µM	–
Cc1cccc2c1O[P@@](=O)(OC[C@@H]1C=C[C@H](n3cc(C)c(=O)[nH]c3=O)O1)OC2	> 50 µM	> 50 µM	> 50 µM	> 50 µM	> 50 µM	–	0.08 µM	–
Cc1ccc2c(c1)COP(=O)(OC[C@@H]1C=C[C@H](n3cc(C)c(=O)[nH]c3=O)O1)O2 (some centres not stated)	–	–	4.6 µM	> 50 µM	–	–	–	–
Cc1cn(C2C=CC(COP3(=O)OCc4cc(CCC(=O)OCc5ccccc5)ccc4O3)O2)c(=O)[nH]c1=O (configuration not stated)	–	–	22 µM	> 50 µM	–	–	0.08 µM	–
Cc1cc(C)c2c(c1)COP(=O)(OCC1C=CC(n3cc(C)c(=O)[nH]c3=O)O1)O2 (configuration not stated)	–	–	46 µM	> 50 µM	–	–	–	–
Cc1cccc2c1OP(=O)(OC[C@H]1O[C@@H](N3C=NC4C(=O)N=C(N)N=C43)C[C@@H]1O)OC2 (some centres not stated)	–	–	> 50 µM	> 50 µM	–	–	–	–
Cc1cccc2c1OP(=O)(OC[C@H]1O[C@@H](n3cc(C)c(=O)[nH]c3=O)C[C@@H]1O)OC2 (some centres not stated)	–	–	36 µM	> 50 µM	–	–	–	–
Cc1cccc2c1OP(=O)(OC[C@H]1O[C@@H](n3cc(F)c(=O)[nH]c3=O)C[C@@H]1O)OC2 (some centres not stated)	–	–	> 50 µM	> 50 µM	–	–	–	0.04 µM
Cc1cccc2c1OP(=O)(OCC1CCC(n3cc(C)c(=O)[nH]c3=O)O1)OC2 (configuration not stated)	–	–	1 µM	> 50 µM	–	–	4.3 µM	–
Cc1cn(C2C=CC(COP3(=O)OCc4cc(C(C)(C)C)cc(C(C)(C)C)c4O3)O2)c(=O)[nH]c1=O (configuration not stated)	–	–	> 50 µM	> 50 µM	–	–	1.1 µM	–
Cc1cn(C2C=CC(COP3(=O)OCc4cccc(-c5ccccc5)c4O3)O2)c(=O)[nH]c1=O (configuration not stated)	–	–	0.35 µM	> 50 µM	–	–	0.13 µM	–
Cc1cn(C2C=CC(COP3(=O)OCc4cccc(CCC(=O)OCc5ccccc5)c4O3)O2)c(=O)[nH]c1=O (configuration not stated)	–	–	2.8 µM	> 50 µM	–	–	0.15 µM	–
Cc1cn(C2C=CC(COP3(=O)Oc4ccccc4C(C(Cl)(Cl)Cl)O3)O2)c(=O)[nH]c1=O (configuration not stated)	–	–	27 µM	> 50 µM	–	–	0.19 µM	–
CCCCC1OP(=O)(OCC2C=CC(n3cc(C)c(=O)[nH]c3=O)O2)Oc2cccc(Cl)c21 (configuration not stated)	–	–	13 µM	> 50 µM	–	–	0.19 µM	–
Cc1cccc2c1OP(=O)(OCC1C=CC(n3cnc4c(N)ncnc43)O1)OC2 (configuration not stated)	10.5 µM	> 50 µM	1.2 µM	> 50 µM	> 50 µM	–	0.065 µM	–
Cc1cn(C2C=CC(COP3(=O)OCc4c(ccc5ccccc45)O3)O2)c(=O)[nH]c1=O (configuration not stated)	–	–	3.9 µM	> 50 µM	–	–	0.09 µM	–
Cc1cccc2c1OP(=O)(OCC1C=CC(n3cnc4c(O)nc(N)nc43)C1)OC2 (configuration not stated)	–	–	2.5 µM	> 50 µM	–	–	0.47 µM	–
Cc1cn(C2C=CC(COP3(=O)OCc4cc(C(C)(C)C)ccc4O3)O2)c(=O)[nH]c1=O (configuration not stated)	–	–	5.6 µM	> 50 µM	–	–	0.14 µM	–
Cc1cn([C@H]2C=C[C@@H](COP3(=O)OCc4cccc(C(C)(C)C)c4O3)O2)c(=O)[nH]c1=O (some centres not stated)	–	–	4.2 µM	> 50 µM	–	–	0.18 µM	–

Compound	IC50 (Cholinesterase [1])	IC50 (Acetylcholinesterase [2])	IC50 (Cholinesterase [3])	IC50 (Acetylcholinesterase [4])	IC50 (Acetylcholinesterase [5])	EC50 (L1210)	EC50 (CCRF-CEM)	IC50 (L1210)
Cc1cn([C@H]2C=C[C@@H](COP3(=O)OCc4ccccc4O3)O2)c(=O)[nH]c1=O (some centres not stated)	–	–	0.77 µM	> 50 µM	–	–	–	–
Cc1cccc2c1OP(=O)(OC[C@@H]1C=C[C@H](n3cc(C)c(=O)[nH]c3=O)O1)OC2 (some centres not stated)	–	–	1.2 µM	> 50 µM	–	–	–	–
Cc1cccc2c1OP(=O)(OCC1CCC(n3cnc4c(N)ncnc43)O1)OC2 (configuration not stated)	2.35 µM	> 50 µM	0.91 µM	> 50 µM	> 50 µM	–	0.047 µM	–
CCC(C)c1ccc2c(c1)COP(=O)(OCC1C=CC(n3cc(C)c(=O)[nH]c3=O)O1)O2 (configuration not stated)	–	–	3.3 µM	> 50 µM	–	–	1.9 µM	–
CCOC(=O)CC1OP(=O)(OCC2C=CC(n3cc(C)c(=O)[nH]c3=O)O2)Oc2cccc(Cl)c21 (configuration not stated)	–	–	> 50 µM	> 50 µM	–	–	0.14 µM	–
Cc1cn(C2C=CC(COP3(=O)Oc4ccccc4C(CCl)O3)O2)c(=O)[nH]c1=O (configuration not stated)	–	–	3.9 µM	> 50 µM	–	–	0.19 µM	–
Cc1cn(C2C=CC(COP3(=O)Oc4cccc(Cl)c4C(C)O3)O2)c(=O)[nH]c1=O (configuration not stated)	–	–	1.8 µM	> 50 µM	–	–	0.19 µM	–
Cc1cccc2c1OP(=O)(OCC1OC(n3cc(C)c(=O)[nH]c3=O)CC1=O)OC2 (configuration not stated)	–	–	> 50 µM	> 50 µM	–	–	–	–
Cc1cn(C2C=CC(COP3(=O)OCc4c(Cl)cccc4O3)O2)c(=O)[nH]c1=O (configuration not stated)	–	–	0.57 µM	> 50 µM	–	–	0.09 µM	–
COC(=O)CCc1ccc2c(c1)COP(=O)(OCC1C=CC(n3cc(C)c(=O)[nH]c3=O)O1)O2 (configuration not stated)	–	–	8.8 µM	> 50 µM	–	–	0.24 µM	–
Cc1cn(C2C=CC(COP3(=O)OCc4ccc5ccccc5c4O3)O2)c(=O)[nH]c1=O (configuration not stated)	–	–	0.25 µM	> 50 µM	–	–	0.14 µM	–
COC(=O)CCc1cccc2c1OP(=O)(OCC1C=CC(n3cc(C)c(=O)[nH]c3=O)O1)OC2 (configuration not stated)	–	–	2.7 µM	> 50 µM	–	–	0.16 µM	–
Cc1cn(C2C=CC(COP3(=O)OCc4cc5ccccc5cc4O3)O2)c(=O)[nH]c1=O (configuration not stated)	–	–	0.41 µM	> 50 µM	–	–	0.41 µM	–
Cc1cccc2c1OP(=O)(OCC1CC(O)C(n3cnc4c(N)ncnc43)O1)OC2 (configuration not stated)	–	–	28 µM	> 50 µM	–	–	–	–
Cc1cn(C2C=CC(COP3(=O)OCc4cc(CCC(=O)OC(C)(C)C)ccc4O3)O2)c(=O)[nH]c1=O (configuration not stated)	–	–	4.4 µM	> 50 µM	–	–	0.18 µM	–
CCC(C)c1cccc2c1OP(=O)(OCC1C=CC(n3cc(C)c(=O)[nH]c3=O)O1)OC2 (configuration not stated)	–	–	2 µM	> 50 µM	–	–	0.08 µM	–
Cc1cn(C2C=CC(COP3(=O)OCc4cc(CCC(=O)O)ccc4O3)O2)c(=O)[nH]c1=O (configuration not stated)	–	–	> 50 µM	> 50 µM	–	–	0.14 µM	–
Cc1cccc2c1OP(=O)(OCC1OC(n3cc(C)c(=O)[nH]c3=O)CC1N=[N+]=[N-])OC2 (configuration not stated)	> 50 µM	> 50 µM	40 µM	> 50 µM	> 50 µM	–	0.006 µM	–
Cc1cn(C2C=CC(COP3(=O)OCc4cccc(CCC(=O)O)c4O3)O2)c(=O)[nH]c1=O (configuration not stated)	–	–	> 50 µM	> 50 µM	–	–	0.19 µM	–
Cc1cn(C2C=CC(COP3(=O)OCc4cc(-c5ccccc5)ccc4O3)O2)c(=O)[nH]c1=O (configuration not stated)	–	–	4.4 µM	> 50 µM	–	–	0.4 µM	–
Cc1cn(C2C=CC(COP3(=O)Oc4ccccc4C(C(Cl)Cl)O3)O2)c(=O)[nH]c1=O (configuration not stated)	–	–	26 µM	> 50 µM	–	–	0.16 µM	–
Cc1cn(C2C=C[C@@H](CO[P@]3(=O)OCc4cccc(C(C)(C)C)c4O3)O2)c(=O)[nH]c1=O (single isomer, unassigned)	–	–	2.6 µM	> 50 µM	–	–	0.6 µM	–
Cc1cccc2c1O[P@](=O)(OC[C@@H]1C=CC(n3cc(C)c(=O)[nH]c3=O)O1)OC2 (single isomer, unassigned)	≥ 5 µM	> 50 µM	0.24 µM	> 50 µM	> 50 µM	–	0.42 µM	–
COc1ccc2c(c1)CO[P@@](=O)(OC[C@@H]1C=CC(n3cc(C)c(=O)[nH]c3=O)O1)O2 (single isomer, unassigned)	–	–	1.8 µM	> 50 µM	–	–	0.5 µM	–
Cc1cccc2c1OP(=O)(OC[C@H]1C=CC(n3cnc4c(NC5CC5)nc(N)nc43)C1)OC2 (single isomer, unassigned)	–	–	1.3 µM	> 50 µM	–	–	0.7 µM	–
